The values below come from ChEMBL document CHEMBL1938334, “Quinoline tricyclic derivatives. Design, synthesis and evaluation of the antiviral activity of three new classes of RNA-dependent RNA polymerase inhibitors” (Bioorg Med Chem, 2011).

pEC50, pIC50: −log10 of the molar value.

Series [1] relates to CCRF-SB. Description: Cytotoxicity against human CCRF-SB cells after 96 hrs by MTT assay. It counts as functional. In a few lines: (§1)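 Cells were seeded at 1×10^5 cells/mL: leukaemia/lymphoma lines in RPMI-1640, solid tumour and fibroblast lines in specific media, all with 10% FCS. Serial compound dilutions were applied for 96 h at 37 °C, 5% CO2, under conditions allowing controls at least three rounds of multiplication. Viability was read by MTT. CC50 by linear regression. Mean of three determinations.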
In general terms: Tetrazolium dyes change colour on reduction, which living cells bring about.

The nature of series [2]: Cytotoxicity against african green monkey Vero 76 cells after 48 to 96 hrs by crystal violet staining. The format is cell-based. The conditions noted are these: chlorocebus sabaeus. In a few lines:
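Vero-76 cells were seeded at 4×10^5 cells/mL in D-MEM with L-glutamine, kanamycin and 10% FBS, then exposed to serial compound dilutions at 37 °C, 5% CO2 for 48–96 h. Viability was read by crystal violet staining. 50% cytotoxic concentration by linear regression relative to untreated controls; mean of three independent determinations.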

Series [3] in a line: Cytotoxicity against MDBK cells after 48 to 96 hrs by MTT assay. It counts as cell-based, Bos taurus. To be noted: cattle. In outline: (§2)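 MDBK seeded at 6×10^5 and BHK at 1×10^6 cells/mL in MEM-Earle's with L-glutamine, 1 mM pyruvate, kanamycin, plus 10% horse serum (MDBK) or 10% FBS (BHK). Cells were grown at 37 °C, 5% CO2 with serial compound dilutions (DMSO stocks diluted in medium). Viability by MTT after 48–96 h. CC50 was taken by linear regression versus untreated controls; three independent determinations.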

The nature of series [4]: Antiviral activity against Bovine viral diarrhea virus 1-NADL infected in MDBK cells assessed as inhibition of virus-induced cytopathogenicity after 3 to 4 days by MTT assay. It counts as functional, cell-based. The conditions noted are these: Bovine viral diarrhea virus isolates and strains. In outline:
(§3)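 Host cells were seeded in 96-well plates at 3×10^4 cells/well (MDBK) or 5×10^4 cells/well (BHK-21) and grown to confluent monolayers overnight. They were infected at m.o.i. 0.01 in maintenance MEM with 0.5% inactivated FBS. Serial compound dilutions were added after 1 h. Viability was read by MTT after 3–4 days at 37 °C. EC50 was taken by linear regression against untreated controls. Mean of three determinations.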
A general note: Damage to the host cells serves as the signal in cytopathic effect assays.

The test system of series [5] is HepG2. Description: Cytotoxicity against human HepG2 cells after 96 hrs by MTT assay. It counts as functional. To be noted: HepG2, 96 h. In a few lines: as §1
For series [6], the system named is Human orthopneumovirus. The series can be described thus: Antiviral activity against Human respiratory syncytial virus A2 infected in african green monkey Vero 76 cells assessed as reduction of virus-induced plaque formation after 5 days using crystal violet staining. It counts as functional, organism-based. The conditions noted are these: 120 h.
Series [7] is described as follows: Inhibition of Bovine viral diarrhea virus 1-NADL recombinant NS5B Cdelta 21 RNA dependent RNA polymerase expressed in Escherichia coli (DE3) using GTP as substrate preincubated for 30 mins before substrate addition measured after 120 mins by fluorescence assay.
A short description of series [8]: Cytotoxicity against BHK21 cells after 48 to 96 hrs by MTT assay. It counts as cell-based, Mesocricetus auratus, BHK-21. To be noted: hamster. In a few lines:
as §2

Series [9] has as its system Human alphaherpesvirus 1. Description: Antiviral activity against Human herpesvirus 1 strain KOS infected in african green monkey Vero 76 cells assessed as reduction of virus-induced plaque formation after 3 days using crystal violet staining. The format is functional, organism-based. To be noted: Human alphaherpesvirus 1, KOS, 72 h.
Series [10] relates to Reovirus sp. The series can be described thus: Antiviral activity against Reovirus type-1 3651 infected in hamster BHK21 cells assessed as inhibition of virus-induced cytopathogenicity after 3 to 4 days by MTT assay. It counts as functional, organism-based. The conditions noted are these: Reovirus sp., 3651, BHK-21. In outline: as §3
Series [11] deals with Yellow fever virus. Description: Antiviral activity against Yellow fever virus 17D Stamaril Pasteur J07B01 infected in hamster BHK21 cells assessed as inhibition of virus-induced cytopathogenicity after 3 to 4 days by MTT assay. It counts as functional, cell-based. The conditions noted are these: Stamaril Pasteur J07B01, BHK-21. In outline:
as §3

For series [12], the system named is Hepatitis C virus. Description: Antiviral activity against HCV1b infected in human GS4.1 cells assessed as inhibition of virus-induced cytopathogenicity by measuring viral NS4A protein level after 72 hrs by ELISA. It counts as functional, organism-based, Hepacivirus hominis. To be noted: genotype 1b. In a few lines:
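GS4.1 cells are Huh-7 cells carrying a genotype 1b subgenomic replicon, kept in 0.5 mg/mL G418. They were seeded at 7.5×10^3 cells/well with two-fold serial dilutions of compound (top 75 μM) and incubated 72 h at 37 °C. Huh-7 cells without the replicon served as negative control. NS4A was measured by cell ELISA with anti-NS4A mAb A-236, peroxidase and o-phenylenediamine, A492. EC50 came from four-parameter sigmoidal fit.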

Series [13] concerns DU-145. Description: Cytotoxicity against human DU145 cells after 96 hrs by MTT assay. The format is functional. To be noted: DU-145, 96 h. In outline: as §1
A short description of series [14]: Cytotoxicity against human MT4 cells after 96 hrs by MTT assay. The format is cell-based. In a few lines:
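Exponentially growing MT-4 cells seeded at 1×10^5 cells/mL in RPMI-1640 with 10% FBS, penicillin and streptomycin. Incubated with serial compound dilutions at 37 °C, 5% CO2 for 96 h; viability by MTT. CC50 by linear regression relative to untreated controls; mean of three independent determinations.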

Series [15] has as its system MCF7. Description: Cytotoxicity against human MCF7 cells after 96 hrs by MTT assay. The format is functional. The conditions noted are these: MCF7, 96 h. In a few lines: as §1
Series [16] relates to SK-MES-1. The series can be described thus: Cytotoxicity against human SKMES1 cells after 96 hrs by MTT assay. It counts as functional. The conditions noted are these: SK-MES-1, 96 h. In a few lines:
as §1

Series [17] is described as follows: Selectivity index, ratio of EC50 for Bovine viral diarrhea virus 1-NADL to CC50 for MDBK cells. In outline:
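CC50 was measured in mock-infected MDBK cells seeded at 6×10^5 cells/mL in MEM-E with 10% horse serum and treated with serial compound dilutions for 48–96 h; viability by MTT. EC50 came from BVDV NADL CPE protection in MDBK cells at m.o.i. 0.01, 3–4 days, MTT. Both were obtained by linear regression.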

Series [18] has as its system SK-MEL-28. The series can be described thus: Cytotoxicity against human SK-MEL-28 cells after 96 hrs by MTT assay. The format is functional. The conditions noted are these: SK-MEL-28, 96 h. In a few lines:
as §1

Series [19] can be described thus: Inhibition of HCV1b BK 6xHis-tagged recombinant NS5B Cdelta 21 RNA dependent RNA polymerase expressed in Escherichia coli (DE3) using GTP as substrate preincubated for 30 mins before substrate addition measured after 120 mins by fluorescence assay. Also on record: species or system Hepatitis C virus (isolate BK). In outline: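 His-tagged NS5B (BVDV C-terminal Δ24; HCV1b Δ21) from E. coli Rosetta 2(DE3)pLysS, Ni-NTA purified, 500–600 ng per 20 μL. The template was poly(rC) 10 μg/mL and the primer oligo(rG)12 0.1 μg/mL, with GTP 80 μM. Buffer: 20 mM Tris pH 7.0, 0.5 mM MnCl2 or 5 mM MgCl2, 5% DMSO. Enzyme/drug 30 min at RT, then GTP added; 120 min at 37 °C (BVDV) or 25 °C (HCV). Read-out was dsRNA dye fluorescence (ex 480/em 520). IC50 from dose–response fits.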

For series [20], the system named is Vesicular stomatitis Indiana virus. Description: Antiviral activity against clinical isolate Vesicular stomatitis Indiana virus infected in african green monkey Vero 76 cells assessed as reduction of virus-induced plaque formation after 2 days using crystal violet staining. It counts as functional, organism-based. The conditions noted are these: 48 h.
A short description of series [21]: Cytotoxicity against human GS4.1 cells. The format is cell-based. In a few lines:
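Huh-7 cells carrying HCV genotype 1b subgenomic replicon, grown in D-MEM/10% FBS with 0.5 mg/mL G418. Seeded at 7.5×10^3 cells/well with two-fold serial dilutions (top 75 μM), incubated 72 h at 37 °C. Viability by MTS-type Cell Titer 96 Aqueous One reagent; CC50 from % cytotoxicity versus concentration curves.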

In general, CC50 refers to the concentration that lowers cell viability or growth by half. In general, pEC50 refers to −log10 of the EC50, conventionally taken in molar units. In general, pIC50 refers to the IC50 on a negative log10 scale, so that one unit is a factor of ten.

As to `O=[N+]([O-])c1ccc(-c2nc3cc4cccnc4c(Cl)c3[nH]2)cc1`, the CC50 in [1] is > 100 µM; in [2], > 100 µM; in series [3] it was > 100 µM; in [5], 10.3 µM; in series [8], > 100 µM; in series [13] it was > 100 µM. Also, the CC50 in series [15] was > 100 µM; in series [16] it was > 100 µM; in series [18] it was > 100 µM; in series [21], 12 µM. Further, the pEC50 was 5.92 in [4]; < 4.00 in [6]; 4.36 in [9]; < 4.00 in series [10]; < 4.00 in [11]; 5.51 in series [12]. Also, the pEC50 in [20] was < 4.00. Besides, the values for the negative-log IC50 (pIC50) in series [7] and in series [19] were 7.22 and 5.10, respectively. Besides, the CC50 at 96 h in [14] is > 100 µM. Besides, the “Selectivity Index” value in series [17] is given as >100.
